# Screening results (PubChem BioAssay)
# TNAP inh hi DEA = human TNAP enzyme inhibitors, primary screen, biochemical, luminescent, high phosphate acceptor level, uHTS | Alkaline phosphatase, tissue-nonspecific isozyme (Homo sapiens), P05186 | purified TNAP, CDP-star luminescence, 1 M DEA | inhibition, % at 20 µM | hit rate 0.03% among 200,000 | AID 1135, 2008;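 active means over 50% inhibition of tissue-nonspecific alkaline phosphatase at 20 µM in the single-dose screen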;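 further: plate controls were DMSO wells for no effect and EDTA-quenched wells as full inhibition for full effect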
# PMI act = activators of human PMI, primary screen, biochemical, fluorescence intensity, near-Km mannose 6-phosphate; Mannose-6-phosphate isomerase (Homo sapiens), P34949; purified human PMI, coupled resazurin fluorescence, 20 min; hits give high values; 1 = vehicle control, 0 substrate-free wells; activation factor at 20 µM; hit rate 0.005% among 190,000; AID 1214, 2008;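 active means activation factor of 2 or more at 20 µM, relative to plate controls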
# Target sequence (P34949 whole entry, looked up): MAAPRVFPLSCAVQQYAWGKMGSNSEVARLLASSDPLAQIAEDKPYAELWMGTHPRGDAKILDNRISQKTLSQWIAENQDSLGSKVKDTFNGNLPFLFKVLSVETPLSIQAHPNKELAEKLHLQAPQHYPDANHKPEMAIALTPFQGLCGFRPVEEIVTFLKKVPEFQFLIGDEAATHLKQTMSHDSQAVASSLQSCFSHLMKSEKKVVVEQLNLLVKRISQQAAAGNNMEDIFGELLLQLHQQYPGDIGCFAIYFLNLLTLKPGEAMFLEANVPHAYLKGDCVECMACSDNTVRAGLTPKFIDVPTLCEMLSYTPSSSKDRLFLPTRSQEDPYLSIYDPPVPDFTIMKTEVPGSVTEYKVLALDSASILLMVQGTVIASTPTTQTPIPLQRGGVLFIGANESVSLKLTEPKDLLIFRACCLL
# PMI act satM6P = human PMI activators, high substrate, primary screen, biochemical, fluorescence intensity, near-saturating mannose 6-phosphate | coupled PMI enzyme assay, resazurin fluorescence, 20 min; hits give high values; 1 = untreated enzyme, 0 = substrate-free blank | activation factor at 20 µM | hit rate 0.34% among 190,000;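 active means activation factor of 2 or more at 20 µM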
#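 Test system – human PMI in coupled enzyme assay · Timing – 20 min incubation at room temperature · Detection – Diaphorase-driven resazurin-to-resorufin fluorescence, excitation 544, emission 590 nm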
# TNAP act hi DEA = TNAP activators at high phosphate acceptor level, primary screen, biochemical, luminescence, uHTS; Alkaline phosphatase, tissue-nonspecific isozyme (Homo sapiens), P05186; purified TNAP, CDP-star luminescence, 1 M DEA, 30 min; hits give high values; 0 = EDTA background, 1 = DMSO-only activity; activation factor at 20 µM; 200,000 tested, under 10 active;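 active means activation factor at least 2 at 20 µM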
#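 system = human TNAP | amount = enzyme diluted 1/800 final | reagent = 100 µM CDP-star substrate | signal = luminescent substrate turnover signal | dosing = one dose, 20 µM | benchmarks = EDTA negative control, DMSO positive control | measure = activation factor | timing = 30 min reaction, room temperature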
# TNAP inh noacc = human TNAP enzyme inhibitors, primary screen, biochemical, luminescent, no phosphate acceptor, uHTS; purified TNAP, CDP-star luminescence, 30 min; inhibition, % at 20 µM; hit rate 0.26% among 200,000; AID 1012, 2008;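 active means tissue-nonspecific alkaline phosphatase inhibition above about 50% at 20 µM in the single-dose screen, limit read from the data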;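 further: 0% = DMSO negative control and 100% = EDTA positive control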
# The depositor's hits bear a star. Sampled rows, rich in hits. Any-hit rate of the full collection: about 0.64%.
SMILES,TNAP inh hi DEA,PMI act,PMI act satM6P,TNAP act hi DEA,TNAP inh noacc
CC(=NCCCO)c1c(O)n(Cc2ccccc2)c(=O)[nH]c1=O,-2.0,1,1.1,1,-10.1
C=CCN1C(=O)NC(=O)/C(=C/C=C/c2ccccc2)C1=O,-1.7,1.2,1.2,1,2.2
Cc1nn(Cc2ccccc2)c(C)c1C=C1C(=O)NC(=S)NC1=O,-0.1,1.6,2.2*,1,-1.8
Cc1cc(C)c(C(=O)CN2CCOCC2)c(C)c1,-1.2,1.6,2.1*,1,-12.7
Cc1cc(C=C2C(=O)NC(=S)NC2=O)c(C)n1C1CCCC1,9.7,1.6,2.1*,0.9,22.7
COc1ccc(/C=C2\C(=O)NC(=S)N(C)C2=O)cc1C,-4.6,1.7,2.5*,1,-7.9
Cc1cccc(N2C(=O)NC(=O)C3(Cc4cc(C)ccc4N(C)C3)C2=O)c1 (stereo unspecified),-5.4,1.5,1.4,1.1,-6.6
Cc1ccc2c(c1)CC1(CN2C)C(=O)NC(=O)N(CCC2=CCCCC2)C1=O (stereo unspecified),-5.5,1.6,2.1*,1.1,-5.0
C/C(=N\Nc1ccccc1)c1c(O)n(C)c(=O)n(C)c1=O,1.2,1.6,2.5*,1,3.3
CN1C(=O)c2ccccc2NC(=O)C1Cc1ccccc1 (stereo unspecified),-1.9,1.1,1.1,1,62.1*
CCCCC1C(=O)NC(=S)NC1=O,0.9,1.6,2*,1,-5.0
COc1ccc(N/N=C/c2c(O)n(-c3ccc(C)c(C)c3)c(=O)[nH]c2=O)cc1,4.4,1.2,1.2,1,2.3
CN(C)c1ccc(/C=C/C=C2/C(=O)NC(=O)N(c3ccccc3)C2=O)cc1,51.3*,0.7,0.5,0.5,53.9*
CCOP(=S)(NN(Cc1ccccc1)C(=O)c1ccccc1)OCC,-4.0,0.9,0.9,1,-15.0
CN1c2ccc([N+](=O)[O-])cc2CC2(C(=O)NC(=O)N(c3ccc(Br)cc3)C2=O)C1c1ccccc1 (stereo unspecified),15.4,0.8,0.9,0.8,16.1
C/C(=N\Nc1ccccc1)c1c(O)n(Cc2ccccc2)c(=O)[nH]c1=O,1.1,1.6,2.5*,1,-8.5
O=C(N/N=C/c1c(O)n(CCC2=CCCCC2)c(=O)[nH]c1=O)c1ccccc1,-2.0,1,1,1,67.3*
CC(C)CCN1CCN(Cc2c(F)cccc2Cl)CC1CCO (stereo unspecified),-3.9,1,1,1,-5.7
Nc1ccccc1C(=O)OCC(=O)c1ccc2c(c1)OCCO2,-1.7,0.9,0.9,1,-9.9
CCCCC(=O)N/N=C/c1c(O)n(CC)c(=S)[nH]c1=O,-9.0,0.8,1.1,1.1,87.4*
Cc1ccc2c(c1)CC1(CN2C)C(=O)NC(=O)N(C(C)C)C1=O (stereo unspecified),-6.7,1.7,2.1*,1.1,-8.4
O=C(N/N=C/c1c(O)n(CCC2=CCCCC2)c(=S)[nH]c1=O)c1ccccc1,0.2,1.1,1.3,1,-39.6
Oc1ccc(CC2CC3CCN2CC3)cc1O (stereo unspecified),7.0,0.5,0.7,0.9,74.7*
CCOC(=O)COc1ccc2c(c1)c(C(C)=O)c(C)n2Cc1ccccc1,-8.3,1,1,1.1,-16.2
CCCCC(=O)N/N=C/c1c(O)n(CCc2ccc(OC)c(OC)c2)c(=O)[nH]c1=O,2.5,0.8,1,1,-58.6
CN1C(=O)C(C2c3ccccc3C(=O)N2Cc2ccccc2)C(=O)N(C)C1=O (stereo unspecified),-7.0,1.1,1.4,1.1,-6.4
CCN(CC)S(=O)(=O)c1cc(NC(=O)C(C)N2CC=C(c3ccccc3)CC2)ccc1C (stereo unspecified),-5.1,0.7,0.8,1.1,-6.1
CC(C)(C)c1ccc(C(=O)C2CCCN(C3CCC3)C2)cc1 (stereo unspecified),-2.5,1,1,1,-5.7
COC(=O)c1c(C)[nH]c(C(=O)C(C)[N+]23CCN(CC2)CC3)c1C (stereo unspecified),1.6,1,1,1,-4.1
COc1ccc(N/N=C/c2c(O)n(-c3cccc(C)c3)c(=O)[nH]c2=O)cc1,-4.2,1.7,2.7*,1,10.1
